Calls of active or inactive are those of the source. The calls are words filed in the database; no cut-off is given here.
Columns and labels:
HepG2 = test: Antiproliferative activity against human HepG2 cells after 72 hrs by XTT assay; format: functional; details: HepG2, 72 h
Summary of the method: (§1)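 Cells were grown as monolayers in DMEM with 10% FBS, penicillin, streptomycin and amphotericin at 37 °C and 5% CO2. Plating was 5×10³ cells/well, with treatment for 72 h in 10% FBS medium, a medium change, then another day. XTT (1 mg/mL) plus PMS in serum-free medium was added for 4 h at 37 °C and read at 492 nm. Growth was taken as % of control (mean of n = 3). GI50 was taken from the linear portion of the curve as the 50% absorbance reduction.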

A549 [1] = test: Antiproliferative activity against human A549 cells after 72 hrs by XTT assay; format: functional; details: A549, 72 h; summary of the method: as §1
[2] = Antiproliferative activity against human H1299 cells after 72 hrs by XTT assay; format: functional; details: NCI-H1299, 72 h; summary of the method: as §1
[3] = Cytotoxicity against human MRC5 cells after 72 hrs by XTT assay; format: cell-based; summary of the method: as §1
[4] = Antiproliferative activity against human Hep3B cells after 72 hrs by XTT assay; format: functional, Hep 3B2; summary of the method: as §1
[5] = Antiproliferative activity against human HepG2(2.2.1) cells after 72 hrs by XTT assay; format: functional; details: HepG2, 72 h; summary of the method: as §1
A549 [6] = test: Cell cycle arrest in human A549 cells assessed as accumulation at G1 phase at 0.1 uM after 24 hrs by flow cytometry; format: functional
Summary of the method: (§2)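 A549 cells were exposed to DMSO or compound at 0.1, 1.0, 5.0 or 10.0 µM for 24 h. Cells were harvested, rinsed in PBS, fixed in 70% ethanol and stored at −20 °C. Staining used propidium iodide solution with 0.2 mg/mL RNase and 0.1% Triton X-100, at least 30 min at room temperature in the dark. Cell-cycle phases were read by flow cytometry.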

A549 [7] = test: Induction of apoptosis in human A549 cells assessed as shrinkage in microtubule network at 1.0 uM after 24 hrs by immunofluorescence; format: functional, cell-based
Summary of the method: (§3)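 A549 cells on cover glasses were treated for 24 h, then fixed in 4% paraformaldehyde for 1 h. Glycine-PBS wash, then permeabilization with 2% FBS and 0.4% Triton X-100 for 15 min. Cells were stained with anti-β-tubulin monoclonal (1:1000, 4 °C overnight), then FITC anti-mouse IgG (1:200, 1 h, room temperature). DAPI was added for nuclei, and imaging was by confocal laser scanning microscopy.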

A549 [8] = test: Cell cycle arrest in human A549 cells assessed as accumulation at subG1 phase at 1.0 uM after 24 hrs by flow cytometry; format: functional; summary of the method: as §2
A549 [9] = test: Cell cycle arrest in human A549 cells assessed as accumulation at S phase at 0.1 uM after 24 hrs by flow cytometry; format: functional; summary of the method: as §2
A549 [10] = test: Cell cycle arrest in human A549 cells assessed as accumulation at G1 phase at 1.0 uM after 24 hrs by flow cytometry; format: functional; summary of the method: as §2
A549 [11] = test: Cell cycle arrest in human A549 cells assessed as accumulation at S phase at 1.0 uM after 24 hrs by flow cytometry; format: functional; summary of the method: as §2
A549 [12] = test: Induction of apoptosis in human A549 cells assessed as PARP cleavage after 24 hrs by Western blot; format: functional, cell-based
Summary of the method: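 Exponentially growing A549 cells were treated for 24 h, then lysed on ice for 30 min in Tris pH 7.5/NP-40 buffer with protease and phosphatase inhibitors. Protein was measured by Bradford, and 20 µg was resolved on 10% SDS–PAGE and transferred to PVDF. Blots were blocked in 5% milk, probed with anti-PARP (1:1000, 2 h) then HRP anti-rabbit (1:5000, 30 min), and reprobed for β-actin as a loading check.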

A549 [13] = test: Cell cycle arrest in human A549 cells assessed as accumulation at G1 phase at 5.0 uM after 24 hrs by flow cytometry; format: functional; summary of the method: as §2
A549 [14] = test: Induction of apoptosis in human A549 cells assessed as DNA fragmentation after 24 hrs by agarose gel electrophoresis; format: functional, cell-based
Summary of the method: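 A549 cells were treated at 1.0, 5.0 or 10.0 µM for 24 h and washed in PBS. Total genomic DNA was isolated with a kit and run on a 2.0% agarose gel in 1× TAE at 100 V.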

A549 [15] = test: Cell cycle arrest in human A549 cells assessed as accumulation at G2/M phase at 5.0 uM after 24 hrs by flow cytometry; format: functional; summary of the method: as §2
A549 [16] = test: Cell cycle arrest in human A549 cells assessed as accumulation at S phase at 5.0 uM after 24 hrs by flow cytometry; format: functional; summary of the method: as §2
A549 [17] = test: Cell cycle arrest in human A549 cells assessed as accumulation at G2/M phase at 1.0 uM after 24 hrs by flow cytometry; format: functional; summary of the method: as §2
A549 [18] = test: Cell cycle arrest in human A549 cells assessed as accumulation at subG1 phase at 0.1 uM after 24 hrs by flow cytometry; format: functional; summary of the method: as §2
A549 [19] = test: Cell cycle arrest in human A549 cells assessed as accumulation at subG1 phase at 5.0 uM after 24 hrs by flow cytometry; format: functional; summary of the method: as §2
A549 [20] = test: Induction of apoptosis in human A549 cells assessed as microtubule network damage at 10.0 uM after 24 hrs by immunofluorescence; format: functional, cell-based; summary of the method: as §3
A549 [21] = test: Cell cycle arrest in human A549 cells assessed as accumulation at G2/M phase at 0.1 uM after 24 hrs by flow cytometry; format: functional; summary of the method: as §2
A549 [22] = test: Induction of apoptosis in human A549 cells assessed as apoptotic bodies after 24 hrs by fluorescence microscopy; format: functional, cell-based; summary of the method: as §3
A549 [23] = test: Induction of apoptosis in human A549 cells assessed as morphological changes after 24 hrs by fluorescence microscopy; format: functional, cell-based
Summary of the method: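 A549 cells were treated with DMSO or compound at 1, 5 or 10 µM for 24 h at 37 °C, then photographed under a microscope.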

A549 [24] = test: Cell cycle arrest in human A549 cells assessed as accumulation at G1 phase at 10.0 uM after 24 hrs by flow cytometry; format: functional; summary of the method: as §2
A549 [25] = test: Cell cycle arrest in human A549 cells assessed as accumulation at subG1 phase at 10.0 uM after 24 hrs by flow cytometry; format: functional; summary of the method: as §2
A549 [26] = test: Cell cycle arrest in human A549 cells assessed as accumulation at S phase at 10.0 uM after 24 hrs by flow cytometry; format: functional; summary of the method: as §2
A549 [27] = test: Cell cycle arrest in human A549 cells assessed as accumulation at G2/M phase at 10.0 uM after 24 hrs by flow cytometry; format: functional; summary of the method: as §2

SMILES | GI50 (HepG2) [µM] | GI50 (A549 [1]) [µM] | GI50 [2] [µM] | GI50 at 72 h [3] [µM] | GI50 [4] [µM] | GI50 [5] [µM] | further results
CC[C@@]1(O)C(=O)OCc2c1cc1n(c2=O)Cc2cc3c(CN(C)C)c(O)ccc3nc2-1 [TOPOTECAN] | 3.83 | 5.98 | > 10 | 4.25 | 0.22 | 4.95 | 
O=C1c2cc(OCCN3CCCC3)ccc2-c2c(-c3ccc(OCCN4CCCC4)cc3)nc3ccccc3c21 | 4.03 | 3.75 | 6.95 | 5.31 | 3.46 | 6.15 | 
O=C1c2cc(O)ccc2-c2c(-c3ccc(OCCN4CCCCC4)cc3)nc3ccccc3c21 | 4.3 | 5.06 | 6.55 | 3.1 | 5.4 | 6.4 | 
COc1ccc(-c2nc3ccccc3c3c2-c2ccc(OC)cc2C3=O)cc1 | > 10 | > 10 | > 10 | > 10 | > 10 | > 10 | 
COc1ccc(-c2nc3ccc(OC)cc3c3c2-c2ccc(OC)cc2C3=O)cc1 | > 10 | > 10 | 7.84 | 10.2 | 12.5 | > 10 | Activity (A549 [24]): 76.9%; Activity (A549 [25]): 1%; Activity (A549 [8]): 0.9%; Activity (A549 [10]): 78.2%; Activity (A549 [26]): 14.7%; Activity (A549 [11]): 13.2%; Activity (A549 [13]): 77.9%; Activity (A549 [27]): 8.4%; Activity (A549 [15]): 7.8%; Activity (A549 [16]): 14.3%; Activity (A549 [17]): 8.6%; Activity (A549 [19]): 1%
O=C1c2cc(O)ccc2-c2c(-c3ccc(O)cc3)nc3ccc(O)cc3c21 | 5.51 | 4.98 | 10.4 | 10.3 | 12.2 | 6.61 | 
COc1ccc(-c2nc3ccc(F)cc3c3c2-c2ccc(OC)cc2C3=O)cc1 | > 10 | > 10 | 6.44 | > 10 | > 10 | > 10 | 
O=C1c2cc(O)ccc2-c2c(-c3ccc(OCCN4CCCC4)cc3)nc3ccccc3c21 | 4.28 | 4.33 | 7.05 | 3.16 | 3.4 | 6.06 | 
O=C1c2cc(O)ccc2-c2c(-c3ccc(OCCN4CCCCC4)cc3)nc3ccc(F)cc3c21 | 4.78 | 6 | 5.32 | 5.91 | 6.61 | 6.03 | 
O=C1c2cc(OCCN3CCCCC3)ccc2-c2c(-c3ccc(OCCN4CCCCC4)cc3)nc3ccc(OCCN4CCCCC4)cc3c21 | 0.7 | 0.81 | 6.26 | 4.64 | 5.02 | 6.07 | 

Further lines, with some results ahead:

GI50 (HepG2) [µM] | GI50 (A549 [1]) [µM] | SMILES | GI50 [2] [µM] | GI50 at 72 h [3] [µM] | GI50 [4] [µM] | GI50 [5] [µM] | further results
5.94 | > 10 | CCc1c2c(nc3ccc(OC(=O)N4CCC(N5CCCCC5)CC4)cc13)-c1cc3c(c(=O)n1C2)COC(=O)[C@]3(O)CC [IRINOTECAN] | > 10 | 77.5 | 4.73 | > 10 | 
5.59 | 5.87 | CN(C)CCCOc1ccc(-c2nc3ccccc3c3c2-c2ccc(O)cc2C3=O)cc1 | 6.39 | 4.61 | 5.34 | 6.82 | 
4.35 | 3.07 | CN(C)CCCOc1ccc(-c2nc3ccccc3c3c2-c2ccc(OCCCN(C)C)cc2C3=O)cc1 | 5.35 | 3.68 | 3.05 | 5.39 | 
0.62 | 0.67 | O=C1c2cc(OCCN3CCCC3)ccc2-c2c(-c3ccc(OCCN4CCCC4)cc3)nc3ccc(OCCN4CCCC4)cc3c21 | 0.37 | 0.71 | 1.73 | 3.44 | 
6.1 | 6.63 | O=C1c2cc(O)ccc2-c2c(-c3ccc(OCCN4CCCC4)cc3)nc3ccc(F)cc3c21 | 5.25 | 6.02 | 6.34 | 5.69 | 
0.6 | 0.68 | CN(C)CCCOc1ccc(-c2nc3ccc(OCCCN(C)C)cc3c3c2-c2ccc(OCCCN(C)C)cc2C3=O)cc1 | 5.18 | 6.2 | 4.44 | 4.25 | Activity (A549 [6]): 73.9%; Activity (A549 [7]): Active; Activity (A549 [8]): 2%; Activity (A549 [9]): 16.3%; Activity (A549 [10]): 75%; Activity (A549 [11]): 13.6%; Activity (A549 [12]): Dose-dependent effect; Activity (A549 [13]): 71.9%; Activity (A549 [14]): Active; Activity (A549 [15]): 15.8%; Activity (A549 [16]): 12.3%; Activity (A549 [17]): 11%; Activity (A549 [18]): 1.5%; Activity (A549 [19]): 17.1%; Activity (A549 [20]): Active; Activity (A549 [21]): 9.8%; Activity (A549 [22]): Active; Activity (A549 [23]): Active
9.12 | > 10 | O=C1c2cc(O)ccc2-c2c(-c3ccc(O)cc3)nc3ccccc3c21 | > 10 | > 10 | > 10 | > 10 | 
4.32 | 5.68 | O=C1c2cc(OCCN3CCCCC3)ccc2-c2c(-c3ccc(OCCN4CCCCC4)cc3)nc3ccccc3c21 | 6.38 | 4.34 | 1.35 | 6.24 | 
> 10 | > 10 | O=C1c2cc(O)ccc2-c2c(-c3ccc(O)cc3)nc3ccc(F)cc3c21 | 5.88 | > 10 | 9.01 | > 10 | 
2.82 | 6.24 | O=C1c2cc(OCCN3CCCCC3)ccc2-c2c(-c3ccc(OCCN4CCCCC4)cc3)nc3ccc(F)cc3c21 | 0.79 | 4.52 | 0.66 | 3 | 
4.92 | 6.23 | O=C1c2cc(OCCN3CCCC3)ccc2-c2c(-c3ccc(OCCN4CCCC4)cc3)nc3ccc(F)cc3c21 | 4.3 | 5.15 | 6.24 | 6.11 | 
5.92 | 6.35 | CN(C)CCCOc1ccc(-c2nc3ccc(F)cc3c3c2-c2ccc(O)cc2C3=O)cc1 | 6.13 | 4.75 | 6.72 | 5.62 | 
0.61 | 3.67 | CN(C)CCCOc1ccc(-c2nc3ccc(F)cc3c3c2-c2ccc(OCCCN(C)C)cc2C3=O)cc1 | 0.72 | 1.86 | 0.67 | 0.59 | 

Reference: ChEMBL document CHEMBL1152640, “Synthesis and antiproliferative evaluation of 6-arylindeno[1,2-c]quinoline derivatives” (Bioorg Med Chem, 2009)
